The data set has as its system MS2 coat protein. The data set is described as follows: apparent Kd, MS2 coat protein; higher = weaker binding; RNA-MaP array; FMN 200 µM where present. In outline: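 Designs on Illumina sequencing-chip clusters, transcribed by stalled E. coli RNA polymerase, were exposed to SNAP-549-labelled MS2 coat protein in doubling steps from 0.7 or 1.5 nM up to 3 µM, without and then with constant ligand. The buffer held 100 mM Tris-HCl pH 7.5, 80 mM KCl, 4 mM MgCl2, BSA, DTT, yeast tRNA and Tween-20. Apparent Kd values are medians of filtered per-cluster binding-curve fits to green signal normalised to red-channel RNA signal and control-cluster median Fmax.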

The mark [1] stands for this setting: designed as: OFF switch for flavin mononucleotide, no ligand.
Setting [2] is: ligand present: flavin mononucleotide, designed as: OFF switch for flavin mononucleotide.
Where [3] appears, read: designed as: ON switch for flavin mononucleotide, no ligand.
[4] abbreviates: ligand present: flavin mononucleotide, designed as: ON switch for flavin mononucleotide.

In the case of “CUUUAGCUAGGAUAUACAUGAGGAUCACCCAUGUUAGCGGCCAAUUGGACCGCGGGUUGUAGAAGGAGCAUUAA”, the “apparent Kd” value stood at 37.5 nM under setting [1] and 50.3 nM under setting [2].

For “GGUCCACAUGAGGAUCACCCAUGUUAGGAUAUCUCGUCCGAGCAGUUAUGGGCCGGGCAGAGAAGGAAUGUGAA”, the “apparent Kd” value is, setting by setting: under setting [1], 30.3 nM; under setting [2], 26.6 nM.

With “AAAUAAGUUGCAGGAUAUUAUUUUUAAUAAAUAUAAGAAGGGCAACAAACCUCACAUGAGGAUCACCCAUGUACCCAUGCAUCU”, the “apparent Kd” value is, setting by setting: under setting [1], 97.8 nM; under setting [2], 38.4 nM.

Consider “UUAGAUUAUUGAGGAUAUGGAUCUUAUUAUUAACCAGAAGGCAAACUCAACAUGAGGAUCACCCAUGUAUAAAGGGUAUUAGUU”, for which the “apparent Kd” value under setting [1] was 89.5 nM and the “apparent Kd” value under setting [2] is 83.4 nM.

As to “ACCUCACAUGAGGAUCACCCAUGUUAGGAUAUCUCGGUGCCCUGCAGGCAGUGGCACCAGAGAAGGAACGUGCA”, the “apparent Kd” value under setting [1] was found to be 19.2 nM and the “apparent Kd” value under setting [2] came to 24.2 nM.

Take “GCGGUACAUGAGGAUCACCCAUGUCAGGAUAUCCGCUGUUUGUUAAUAAACAGGCGGUGGAGAAGGGACUUCGC”: the “apparent Kd” value reads like this: under setting [1], 34.9 nM; under setting [2], 36.7 nM.

As to “CUUUUGUGAGGAUAUCAGUAGUAAUAAAAUAAAAUUACUACUGAGAAGGCACAUGAGGAUCACCCAUGUUCCUC”, the “apparent Kd” value is 40 nM under setting [1] and 182 nM under setting [2].

With “CUUUCGUGAGGAUAUGUGGCUUCGAUCGUGAAAUCGAGGCUACAGAAGGCACAUGAGGAUCACCCAUGUUCCUC”, the “apparent Kd” value by setting is: under setting [1], 34.3 nM; under setting [2], 410 nM.

Consider “UCACAGUGUCGUUAUCCGUAGCGAACAUGAGGAUCACCCAUGUAGGAUAUGUUAUUAAACUAAUAACAGAAGGACGUUGGUCUC”, for which the “apparent Kd” value was 83.2 nM under setting [1] and 530 nM under setting [2].

Consider “UGGUACUAGGGAGGAUAUGGGAAGAUACAUGAGGAUCACCCAUGUUUAAGAAUGCCGAGAGGCAACCAGAAGGCCCUAGUACCU”, for which the “apparent Kd” value is 8.27 nM under setting [3] and 5.57 nM under setting [4].

Turning to “AGUUAAUAUCGAGGAUAUCCUCUACCACAUGAGGAUCACCCAUGUAUGCAUGGAGAAGGCGAUAUUAACAGCAUGUUACAUGCA”, the “apparent Kd” value worked out at 157 nM under setting [3] and 8.62 nM under setting [4].

Consider “GCUGCCGAUGCAGGAUAUCAGCACGUGUAGUGCUGAGAAGGGCACAUGAGGAUCACCCAUGUGAUCAAUUAAUAUCCGUGCAGC”, for which the “apparent Kd” value came out at 5.89 nM under setting [1] and 7.78 nM under setting [2].

With “GUAUUUGAAGUAAGGAUAUGCCUCUGGAAACGGAGGUAGAAGGUACAUGAGGAUCACCCAUGUUUCUCUCUUGG”, the “apparent Kd” value was 16.9 nM under setting [1] and 27.3 nM under setting [2].

With “GUAGCACAAACAAAUGUAACAUGAGGAUCACCCAUGUGUUAUGAGGAUAUGGAUGUGAAGUUAAUCCAGAAGGCAUUAUGCUAA”, the “apparent Kd” value runs as follows: under setting [3], 17.2 nM; under setting [4], 15.1 nM.

As to “UUAAUUUGAUGAUAUUAUGAUAUUAGAAGGCUGUACAUGUUGAUACAUGAGGAUCACCCAUGUAUAGAGGAUAUAGACAAUUUU”, the “apparent Kd” value runs as follows: under setting [1], 27.8 nM; under setting [2], 57.3 nM.

“AUAAAGUGAGGAUAUACAUGAGGAUCACCCAUGUGAAAGUCUAAAAAAAUGACAAAAAGUAGAAGGCACAAAUA”: the “apparent Kd” value reads like this: under setting [1], 23.8 nM; under setting [2], 24.3 nM.

With “CCCUAGGUAGGAUAUACUUGGGCUCGGCUGAUGUGCUUAAAACAUGAGGAUCACCCAUGUAGAAGGACUAAGGC”, the “apparent Kd” value by setting is: under setting [1], 15.3 nM; under setting [2], 12.9 nM.

For “AAGUCUGGACGAGGAUAUCAGCUGUAACUGGCGUCAACAUGAGGAUCACCCAUGUUGCUAUAGGGUGAGAAGGCGUUUGGGCAA”, the “apparent Kd” value reads like this: under setting [3], 24.1 nM; under setting [4], 19.5 nM.

As to “UUGGACGUCGUAGGAUAUGUAGGACAUUCCUACAUGAGGAUCACCCAUGUUGACAUGGAAGAAGGACAGAAGGACGAUGUCCAU”, the “apparent Kd” value was found to be 152 nM under setting [3] and 10.6 nM under setting [4].

Consider “CGAUAUAACUCAGGAUAUCGGCAUGGGUAGAUUACAUGAGGAUCACCCAUGUGCAUGUCCCGGCACGAGAAGGGAGUAACGCAU”, for which the “apparent Kd” value came out at 290 nM under setting [3] and 47.8 nM under setting [4].

On to “CACGCAUGUGGAGGAUAUGCAGUUAACAUUAGCGCAGAAGGCCACAUGAGGAUCACCCAUGUCCGGCAUUAGCCGAUGUUGAUC”, for which the “apparent Kd” value reads like this: under setting [1], 139 nM; under setting [2], 227 nM.

As to “CGUGACGACAUAGGAUAUUGAUACAUGAGGAUCACCCAUGUCAACCAUUUAUCUCAAAUUGUUGACAAGAAGGAUGUGGUCACG”, the “apparent Kd” value is, setting by setting: under setting [3], 263 nM; under setting [4], 13.6 nM.

Consider “UUUACAUGAGGAUCACCCAUGUCUGUCACACGUAUGUGCAAUCAGGAUAUGAUCUCAAGAAUGAAUUAGAAGGGAUAAAGAGAA”, for which the “apparent Kd” value reads like this: under setting [3], 212 nM; under setting [4], 250 nM.

Turning to “GCUUUAUAGAUCCAUUUUAACAACAUGAGGAUCACCCAUGUGCAGGAUAUCGUUUGUUUUAUAUUCGAGAAGGGCAAAUUCAUC”, the “apparent Kd” value under setting [1] is 37.9 nM and the “apparent Kd” value under setting [2] worked out at 93.1 nM.
